The term IC50 denotes the point on the concentration scale where inhibition reaches its midpoint. Read a low IC50 as greater potency.

Activity calls are given as the source filed them. The rule behind the calls is not given here.

Assay [1] has as its target T1, Proto-oncogene tyrosine-protein kinase Src (Homo sapiens, UniProt P12931). The experiment in a line: Inhibition of src kinase. Put shortly:
(§1)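 Commercial recombinant kinases with kinase-optimised fluorescent peptide substrate at 1.5 μM and ATP at each kinase's measured Km; enzyme below 50 nM final. 11-point titration in DMSO, […] to 5 nM final. Room temperature, 1-2 h, to 20-30% substrate phosphorylation. EDTA stop, then substrate/product electrophoretic separation. IC50 from a Hill-equation fit of percent inhibition.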

The target of assay [2] is Tyrosine-protein kinase Lck (Homo sapiens) (UniProt P06239). Kind of assay: Inhibition of AMP-PNP binding to ATP binding site of LCK by saturation transfer difference spectra. Put shortly:
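Lck kinase domain in 25 mM HEPES (pH 7.5), 200 mM NaCl, 10 mM MgCl2, 1 mM DTT, 5% DMSO/95% D2O; 25 °C, 600 MHz. Ligand is in large excess over protein. Protein saturated at 0.78 ppm for 3 s with 60 G4 Gaussian cascade pulses of 50 ms, 1 ms apart. STD % is peak intensity in STD spectrum over 1D 1H reference.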

The target in assay [3] is T1, Proto-oncogene tyrosine-protein kinase Src. The experiment in a line: Inhibition of AMP-PNP binding to ATP binding site of human SRC by saturation transfer difference spectra.
Assay [4] has the same target. Kind of assay: Inhibition of staurosporine binding to ATP binding site of human SRC by saturation transfer difference spectra. Put shortly:
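Human Src kinase domain (T250-L536, Sf21 insect-cell expressed, His6-tagged, Ni-NTA then gel filtration). NMR buffer 20 mM HEPES (pH 7.5), 200 mM NaCl, 5 mM MgCl2, 2 mM DTT, 2% DMSO/98% D2O; 25 °C, 600 MHz. Saturation at 0.78 ppm for 3 s (60 × 50 ms G4 pulses). STD % is STD over 1D reference intensity.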

The target of assay [5] is Tyrosine-protein kinase Lck (Homo sapiens) (UniProt P06239). Kind of assay: Binding affinity to LCK assessed as reduction of compound relaxation intensity ratio at 100 uM by NMR method. Put shortly:
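Lck kinase domain in 25 mM HEPES (pH 7.5), 200 mM NaCl, 10 mM MgCl2, 1 mM DTT, 5% DMSO/95% D2O; 25 °C, 600 MHz cryoprobe. T1ρ spectra at 10 and 200 ms spin-lock, 128 scans each. Ratio is the 200 ms over 10 ms resonance intensity, compared between spin-labelled probe and its reduced form.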

For assay [6], the target named is T1, Proto-oncogene tyrosine-protein kinase Src. The experiment in a line: Inhibition of src kinase by functional activity assay of the Src kinase domain.
For assay [7], the target named is Tyrosine-protein kinase ABL1 (Homo sapiens, UniProt P00519). The experiment in a line: Inhibition of Abl 1. Put shortly: as §1
The target in another assay is Aurora kinase B (Homo sapiens, UniProt Q96GD4). The experiment in a line: Inhibition of Aurora B. Put shortly:
as §1

The target in assay [8] is Cyclin-dependent kinase 1/cyclin B (Homo sapiens, UniProt P06493). Kind of assay: Inhibition of CDK1/Cyclin B. The format is protein-complex assay.
Assay [9] concerns the target Cyclin-dependent kinase 2/cyclin A (Homo sapiens, UniProt P24941). Kind of assay: Inhibition of CDK2/Cyclin A. The format is protein-complex assay.
Assay [10] addresses Tyrosine-protein kinase Fyn (Homo sapiens, UniProt P06241). Kind of assay: Inhibition of Fyn. Put shortly: as §1
Assay [11] concerns the target Tyrosine-protein kinase HCK (Homo sapiens, UniProt P08631). The experiment in a line: Inhibition of Hck. Put shortly:
as §1

Assay [12] deals with Tyrosine-protein kinase Lyn (Homo sapiens, UniProt P07948). Kind of assay: Inhibition of Lyn A. Put shortly:
as §1

In assay [13] the target is Vascular endothelial growth factor receptor 2 (Homo sapiens, UniProt P35968). The experiment in a line: Inhibition of KDR. Put shortly:
as §1

Assay [14] addresses Mitogen-activated protein kinase 1 (Homo sapiens, UniProt P28482). The experiment in a line: Inhibition of ERK2.
Assay [15] deals with Mitogen-activated protein kinase 14 (Homo sapiens, UniProt Q16539). Kind of assay: Inhibition of p38alpha.
Assay [16] concerns the target MAP kinase-activated protein kinase 2 (Homo sapiens, UniProt P49137). The experiment in a line: Inhibition of MK2.
Assay [17] is described as follows: Inhibition of PKA.
Assay [18] concerns the target Protein kinase C beta type (Homo sapiens, UniProt P05771). The experiment in a line: Inhibition of PKCbeta1.
Assay [19] has as its target Protein kinase C alpha type (Homo sapiens, UniProt P17252). The experiment in a line: Inhibition of PKCalpha. Put shortly: as §1
The target in assay [20] is Casein kinase I isoform gamma-1 (Homo sapiens, UniProt Q9HCP0). Kind of assay: Inhibition of CK1gamma1.
Assay [21] has as its target T2, Mitogen-activated protein kinase kinase kinase kinase 2 (Homo sapiens, UniProt Q12851).
T2 sequence (Q12851 whole entry): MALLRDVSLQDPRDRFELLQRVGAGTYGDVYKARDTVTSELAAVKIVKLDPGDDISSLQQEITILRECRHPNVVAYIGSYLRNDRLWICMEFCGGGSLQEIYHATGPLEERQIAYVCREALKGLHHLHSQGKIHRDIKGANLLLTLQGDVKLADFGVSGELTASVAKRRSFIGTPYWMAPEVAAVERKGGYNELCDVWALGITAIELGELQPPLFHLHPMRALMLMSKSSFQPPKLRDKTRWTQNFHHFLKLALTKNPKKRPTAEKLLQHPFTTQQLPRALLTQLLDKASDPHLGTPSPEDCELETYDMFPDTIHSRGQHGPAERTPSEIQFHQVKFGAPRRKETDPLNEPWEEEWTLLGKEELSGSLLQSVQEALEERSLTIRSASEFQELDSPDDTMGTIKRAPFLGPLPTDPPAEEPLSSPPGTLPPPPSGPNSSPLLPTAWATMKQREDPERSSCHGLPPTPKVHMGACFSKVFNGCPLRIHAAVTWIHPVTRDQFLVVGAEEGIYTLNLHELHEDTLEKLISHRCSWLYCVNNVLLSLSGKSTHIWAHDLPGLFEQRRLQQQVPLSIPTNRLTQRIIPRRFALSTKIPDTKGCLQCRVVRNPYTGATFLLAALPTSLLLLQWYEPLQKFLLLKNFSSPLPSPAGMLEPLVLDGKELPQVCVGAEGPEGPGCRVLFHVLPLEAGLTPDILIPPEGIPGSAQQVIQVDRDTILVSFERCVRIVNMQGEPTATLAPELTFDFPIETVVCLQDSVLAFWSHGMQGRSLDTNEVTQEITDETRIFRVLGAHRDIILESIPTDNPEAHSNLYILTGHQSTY
The experiment in a line: Inhibition of GCK. Put shortly: as §1

Assay [22] concerns the target Platelet-derived growth factor receptor alpha (Homo sapiens, UniProt P16234). The experiment in a line: Inhibition of PDGFRalpha. Put shortly:
as §1

Assay [23] has as its target Ribosomal protein S6 kinase alpha-1 (Homo sapiens, UniProt Q15418). The experiment in a line: Inhibition of RSK1.

Chain of Tyrosine-protein kinase Lck (Homo sapiens) (P06239 2-509 limits assumed): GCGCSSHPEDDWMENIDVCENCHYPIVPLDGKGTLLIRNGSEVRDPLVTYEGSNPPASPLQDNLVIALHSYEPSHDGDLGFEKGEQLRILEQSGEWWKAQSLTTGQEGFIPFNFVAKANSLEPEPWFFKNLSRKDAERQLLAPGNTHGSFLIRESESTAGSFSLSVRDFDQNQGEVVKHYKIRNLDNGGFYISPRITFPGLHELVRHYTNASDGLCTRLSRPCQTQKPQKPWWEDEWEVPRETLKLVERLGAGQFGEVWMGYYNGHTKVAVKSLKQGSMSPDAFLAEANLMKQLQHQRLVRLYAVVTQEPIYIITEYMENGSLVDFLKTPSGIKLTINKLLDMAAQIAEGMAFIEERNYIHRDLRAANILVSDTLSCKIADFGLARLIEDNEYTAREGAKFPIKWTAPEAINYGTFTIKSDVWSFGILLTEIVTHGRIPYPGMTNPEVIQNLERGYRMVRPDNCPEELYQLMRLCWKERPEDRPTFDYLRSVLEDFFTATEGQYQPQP
T1 sequence (P12931 2-536 limits assumed): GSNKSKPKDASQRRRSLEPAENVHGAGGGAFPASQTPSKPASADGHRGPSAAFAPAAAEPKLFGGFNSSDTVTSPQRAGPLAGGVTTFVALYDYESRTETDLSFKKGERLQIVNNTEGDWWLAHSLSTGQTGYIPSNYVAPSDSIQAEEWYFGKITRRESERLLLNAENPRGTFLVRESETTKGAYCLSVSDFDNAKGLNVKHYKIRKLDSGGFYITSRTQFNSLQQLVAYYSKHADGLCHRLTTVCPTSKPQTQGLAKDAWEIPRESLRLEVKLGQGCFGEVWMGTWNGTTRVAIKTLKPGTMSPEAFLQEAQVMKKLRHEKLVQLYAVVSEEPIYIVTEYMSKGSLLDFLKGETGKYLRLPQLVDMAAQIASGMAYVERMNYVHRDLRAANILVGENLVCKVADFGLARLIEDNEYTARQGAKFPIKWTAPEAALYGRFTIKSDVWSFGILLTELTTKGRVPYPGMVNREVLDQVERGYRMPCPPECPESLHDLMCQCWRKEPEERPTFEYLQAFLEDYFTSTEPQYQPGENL
Chain of Tyrosine-protein kinase HCK (P08631 whole entry): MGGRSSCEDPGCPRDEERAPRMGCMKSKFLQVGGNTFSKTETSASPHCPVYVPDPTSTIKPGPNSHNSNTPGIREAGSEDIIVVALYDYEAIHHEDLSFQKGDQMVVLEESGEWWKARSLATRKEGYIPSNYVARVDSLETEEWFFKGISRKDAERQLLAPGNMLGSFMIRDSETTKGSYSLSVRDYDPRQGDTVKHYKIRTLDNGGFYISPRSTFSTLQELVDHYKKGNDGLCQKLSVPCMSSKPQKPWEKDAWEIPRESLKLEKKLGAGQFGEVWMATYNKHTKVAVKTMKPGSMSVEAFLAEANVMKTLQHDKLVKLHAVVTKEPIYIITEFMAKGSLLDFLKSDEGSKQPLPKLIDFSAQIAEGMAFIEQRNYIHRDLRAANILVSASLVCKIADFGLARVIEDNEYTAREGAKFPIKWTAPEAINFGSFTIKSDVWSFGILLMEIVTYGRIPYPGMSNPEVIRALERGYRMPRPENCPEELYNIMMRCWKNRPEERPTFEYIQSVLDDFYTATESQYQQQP
Chain of Protein kinase C beta type (P05771 whole entry): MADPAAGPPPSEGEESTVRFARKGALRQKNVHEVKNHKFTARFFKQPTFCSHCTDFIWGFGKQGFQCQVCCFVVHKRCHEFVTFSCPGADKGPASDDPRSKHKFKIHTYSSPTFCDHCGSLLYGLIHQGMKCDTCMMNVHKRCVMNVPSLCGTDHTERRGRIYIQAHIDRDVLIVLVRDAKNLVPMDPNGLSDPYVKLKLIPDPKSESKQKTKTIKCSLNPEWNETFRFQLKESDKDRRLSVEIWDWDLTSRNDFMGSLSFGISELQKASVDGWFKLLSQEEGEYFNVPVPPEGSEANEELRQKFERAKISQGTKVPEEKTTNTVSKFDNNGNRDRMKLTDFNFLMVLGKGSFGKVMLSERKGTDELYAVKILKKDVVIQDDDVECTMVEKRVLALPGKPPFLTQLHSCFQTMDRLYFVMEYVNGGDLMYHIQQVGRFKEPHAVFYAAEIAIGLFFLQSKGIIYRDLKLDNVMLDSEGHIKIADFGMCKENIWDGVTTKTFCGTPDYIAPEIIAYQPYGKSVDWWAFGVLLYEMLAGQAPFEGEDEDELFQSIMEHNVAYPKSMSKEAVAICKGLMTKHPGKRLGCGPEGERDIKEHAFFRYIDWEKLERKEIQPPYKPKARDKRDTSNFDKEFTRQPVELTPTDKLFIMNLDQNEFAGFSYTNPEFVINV
Chain of Ribosomal protein S6 kinase alpha-1 (Q15418 whole entry): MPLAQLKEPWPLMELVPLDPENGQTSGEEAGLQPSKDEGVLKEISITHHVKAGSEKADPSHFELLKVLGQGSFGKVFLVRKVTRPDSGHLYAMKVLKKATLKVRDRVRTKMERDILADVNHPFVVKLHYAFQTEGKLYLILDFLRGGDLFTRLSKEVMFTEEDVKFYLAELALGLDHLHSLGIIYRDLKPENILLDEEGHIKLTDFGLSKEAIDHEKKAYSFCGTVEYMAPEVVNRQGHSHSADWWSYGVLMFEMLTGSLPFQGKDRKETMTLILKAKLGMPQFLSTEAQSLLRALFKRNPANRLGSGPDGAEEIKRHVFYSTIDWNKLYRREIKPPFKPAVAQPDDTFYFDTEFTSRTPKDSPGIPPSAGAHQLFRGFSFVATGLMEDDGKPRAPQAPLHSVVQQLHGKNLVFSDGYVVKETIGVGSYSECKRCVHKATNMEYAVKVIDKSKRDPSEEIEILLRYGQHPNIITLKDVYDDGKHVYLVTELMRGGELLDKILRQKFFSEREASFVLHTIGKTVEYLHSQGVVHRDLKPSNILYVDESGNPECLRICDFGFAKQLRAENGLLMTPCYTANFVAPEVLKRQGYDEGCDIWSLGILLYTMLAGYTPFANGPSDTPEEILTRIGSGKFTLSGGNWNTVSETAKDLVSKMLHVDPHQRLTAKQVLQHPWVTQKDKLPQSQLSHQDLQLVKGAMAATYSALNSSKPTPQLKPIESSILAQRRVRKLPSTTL
Chain of Casein kinase I isoform gamma-1 (Q9HCP0 whole entry, canonical isoform): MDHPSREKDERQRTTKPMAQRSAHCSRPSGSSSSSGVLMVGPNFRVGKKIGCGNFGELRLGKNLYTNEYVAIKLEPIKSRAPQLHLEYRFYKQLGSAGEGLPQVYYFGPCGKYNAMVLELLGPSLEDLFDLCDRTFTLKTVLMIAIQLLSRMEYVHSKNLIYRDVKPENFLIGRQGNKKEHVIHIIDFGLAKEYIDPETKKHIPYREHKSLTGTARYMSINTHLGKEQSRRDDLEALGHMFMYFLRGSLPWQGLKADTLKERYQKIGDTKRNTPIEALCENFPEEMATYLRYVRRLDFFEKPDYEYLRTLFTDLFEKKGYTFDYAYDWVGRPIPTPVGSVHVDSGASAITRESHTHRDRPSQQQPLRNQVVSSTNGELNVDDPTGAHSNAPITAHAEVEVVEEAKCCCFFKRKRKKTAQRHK
Chain of Aurora kinase B (Q96GD4 whole entry): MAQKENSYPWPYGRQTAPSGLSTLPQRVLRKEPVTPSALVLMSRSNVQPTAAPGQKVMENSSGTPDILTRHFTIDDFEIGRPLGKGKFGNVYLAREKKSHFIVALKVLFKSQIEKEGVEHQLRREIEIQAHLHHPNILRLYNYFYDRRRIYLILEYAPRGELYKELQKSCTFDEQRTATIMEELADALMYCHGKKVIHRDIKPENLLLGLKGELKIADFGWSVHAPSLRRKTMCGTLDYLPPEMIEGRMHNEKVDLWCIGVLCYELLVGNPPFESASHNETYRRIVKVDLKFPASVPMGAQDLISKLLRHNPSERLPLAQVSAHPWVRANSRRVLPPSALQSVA
Chain of Tyrosine-protein kinase ABL1 (P00519 whole entry): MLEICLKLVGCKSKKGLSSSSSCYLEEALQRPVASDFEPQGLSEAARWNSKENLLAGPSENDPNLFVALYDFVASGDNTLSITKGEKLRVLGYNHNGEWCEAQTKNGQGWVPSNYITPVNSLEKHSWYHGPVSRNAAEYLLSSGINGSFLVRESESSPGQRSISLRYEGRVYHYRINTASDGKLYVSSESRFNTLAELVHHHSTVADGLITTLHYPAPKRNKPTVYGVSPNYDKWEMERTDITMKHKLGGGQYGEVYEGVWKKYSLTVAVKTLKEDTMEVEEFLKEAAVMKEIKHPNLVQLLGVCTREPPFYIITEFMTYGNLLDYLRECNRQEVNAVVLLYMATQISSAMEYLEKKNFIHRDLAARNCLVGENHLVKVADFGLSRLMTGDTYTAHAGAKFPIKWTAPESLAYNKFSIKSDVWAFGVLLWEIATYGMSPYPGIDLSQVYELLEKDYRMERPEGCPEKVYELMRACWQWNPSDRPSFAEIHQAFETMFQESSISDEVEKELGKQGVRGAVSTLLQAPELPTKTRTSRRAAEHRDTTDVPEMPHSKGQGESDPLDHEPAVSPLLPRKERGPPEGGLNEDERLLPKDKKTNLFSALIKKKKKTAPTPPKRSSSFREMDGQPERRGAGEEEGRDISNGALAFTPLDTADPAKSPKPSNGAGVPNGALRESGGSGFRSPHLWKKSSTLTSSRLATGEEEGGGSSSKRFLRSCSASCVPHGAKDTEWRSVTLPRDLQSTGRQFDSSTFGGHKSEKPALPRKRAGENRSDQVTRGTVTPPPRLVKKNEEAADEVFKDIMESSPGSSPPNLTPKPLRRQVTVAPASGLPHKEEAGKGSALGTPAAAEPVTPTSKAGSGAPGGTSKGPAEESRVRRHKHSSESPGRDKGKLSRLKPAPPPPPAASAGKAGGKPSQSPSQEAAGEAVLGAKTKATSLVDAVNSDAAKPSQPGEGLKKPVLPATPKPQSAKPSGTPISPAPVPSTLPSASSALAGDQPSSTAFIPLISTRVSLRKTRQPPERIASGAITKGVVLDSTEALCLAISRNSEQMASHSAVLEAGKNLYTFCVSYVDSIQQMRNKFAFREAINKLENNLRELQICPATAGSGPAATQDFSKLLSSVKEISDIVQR

On to `O=C(Cc1ccc(-c2ccc(OCCN3CCOCC3)cc2)cn1)NCc1ccccc1` [TIRBANIBULIN], for which the IC50 in assay [1] was greater than 20000 nM; in [6], 40000 nM. In addition, the outcome in assay [2] and in assay [5] was Active. Moreover, the outcome in assay [3] and in assay [4] was inactive.

For `O=C(O)c1ccccc1Nc1ccccc1`, the result in [2] and in assay [5] was Active. Further, the outcome in assay [4] was inactive.

`CC1(C)CC(NC(=O)c2cccc(-c3cc4nccc(Nc5cccc(O)c5)n4n3)c2)CC(C)(C)N1[O]`: the IC50 is 5 nM in [7]; 2900 nM against Aurora kinase B; greater than 50000 nM in assay [8]; greater than 50000 nM in assay [9]; 5 nM in assay [10]; 16 nM in [11]. Further, the concentration for half-maximal inhibition (IC50) in assay [12] is 7 nM; in [1] it was 5 nM; in assay [13], 3.3 nM; in assay [14], greater than 50000 nM; in [15] it was greater than 50000 nM; in assay [16] it was greater than 50000 nM. The 50% inhibitory concentration (IC50) was greater than 50000 nM in assay [17]; greater than 60000 nM in assay [18]; 1300 nM in assay [19]; greater than 50000 nM in [20]; 24 nM in assay [21]; 38 nM in assay [22]. This molecule also showed a 50% inhibitory concentration (IC50) in assay [23] greater than 50000 nM. In addition, the outcome in assay [2] and in [3] was Active.

These data come from ChEMBL document CHEMBL1156806, “Novel synthesis and structural characterization of a high-affinity paramagnetic kinase probe for the identification of non-ATP site binders by nuclear magnetic resonance” (J Med Chem, 2010).
